Data set [1] is described as follows: folding enthalpy; higher = less favourable; fluorescence melt of hairpins on a sequencing array, two-state fit. Conditions: sodium 0.088 M. In a few lines: (§1)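 Folding enthalpy and melting temperature were estimated with bootstrapped two-state fits and combined across four replicates by inverse-variance weighting, with fitted temperatures raised by 9.35 °C to match UV melts. The data were Cy3 fluorescence of library hairpins, with annealed Cy3 and quencher oligos, on a sequenced MiSeq flow cell in 50 mM Na-HEPES pH 8.0, 25 mM NaCl, imaged in 2.5 °C steps up to 60 °C and normalised to pre-quench Cy3 and control constructs.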

A short description of data set [2]: melting temperature; fluorescence melt of hairpins on a sequencing array, two-state fit, raised by 9.35 °C to match UV melts. Particulars: sodium 0.088 M. In a few lines:
as §1

For the sequence GCTAGCTCGAAAGAGAGC (((..(((....)))))), in data set [1], the folding enthalpy is -12.2 kcal/mol. Further, in data set [2], the Tm was found to be 30.4 °C.

As to GCTAGGAAACTAGC (((((....))))), in data set [1], the folding enthalpy was -25.6 kcal/mol. Also, the Tm in data set [2] is 50.8 °C.

For GCTAGGCGAAAGCCACGC ((..(((....)))..)), the folding enthalpy in data set [1] is -14.3 kcal/mol. In data set [2], the Tm stood at 41.5 °C.

Take GCTAGGCGAAAGCCCCGC ((..(((....)))..)): the folding enthalpy in data set [1] was -7.78 kcal/mol. Also, the Tm in data set [2] was found to be 32.6 °C.

Regarding GCTAGGCGAAAGCCCGGC ((..(((....)))..)), the folding enthalpy in data set [1] was -16.9 kcal/mol. The Tm in data set [2] turned out to be 45.6 °C.

As to GCTAGGCGAAAGCCGCGC ((..(((....)))..)), the folding enthalpy in data set [1] was -16.9 kcal/mol. For the same sequence, in data set [2], the Tm is 62 °C.

For the sequence GCTAGGCGAAAGCCGGGC ((..(((....)))..)), the folding enthalpy in data set [1] was -16 kcal/mol. In addition, in data set [2], the Tm is 60 °C.

As to GCTAGGCGAAAGCCGTGC ((..(((....)))..)), in data set [1], the folding enthalpy was -13.9 kcal/mol. The Tm in data set [2] was determined as 57.7 °C.

GCTAGGCGAAAGCCTCGC ((.((((....)))).)): the folding enthalpy in data set [1] is -17.8 kcal/mol. In addition, in data set [2], the Tm is 58.9 °C.

On to GCTAGGCGAAAGCGAAGC (((..((....))..))), for which, in data set [1], the folding enthalpy was -15.8 kcal/mol. Further, the Tm in data set [2] came to 35.3 °C.

Regarding GCTAGGCGAAAGCGTCGC ((.(.((....)).).)), in data set [1], the folding enthalpy is -14.3 kcal/mol. For the same sequence, the Tm in data set [2] was 40.3 °C.

Take GCTAGGCGAAAGCTTGGC ((.(.((....)).).)): in data set [1], the folding enthalpy is -20.6 kcal/mol. Also, the Tm in data set [2] was 45.2 °C.

On to GCTAGGCGAAAGCTTTGC ((.(.((....)).).)), for which the folding enthalpy in data set [1] was -17.6 kcal/mol. The Tm in data set [2] is 42.3 °C.

Regarding GCTAGGGGAAACCCTGGC ((.((((....)))).)), the folding enthalpy in data set [1] is -36.9 kcal/mol. The Tm in data set [2] turned out to be 53.4 °C.

Turning to GCTAGGGGAAACCTTAGC ((((.((....)).)))), in data set [1], the folding enthalpy is -33.7 kcal/mol. The Tm in data set [2] is 44.5 °C.

Turning to GCTAGGGGAAACTCTGGC ((.((.(....).)).)), the folding enthalpy in data set [1] was -23.9 kcal/mol. In addition, the Tm in data set [2] was determined as 32.9 °C.

GCTAGGTCGAAAGACAGC (((..(((....)))))): in data set [1], the folding enthalpy is -18.1 kcal/mol. For the same sequence, in data set [2], the Tm amounted to 39.6 °C.

Turning to GCTAGTCGAAAGACCAGC (((.(((....))).))), in data set [1], the folding enthalpy was -26.6 kcal/mol. The Tm in data set [2] stood at 47.3 °C.

GCTAGTGCGAAAGCAAGC (((..(((....)))))): the folding enthalpy in data set [1] was -12.3 kcal/mol. In addition, the Tm in data set [2] was 39 °C.

Regarding GCTAGTGGAAACATTAGC ((((.((....)).)))), the folding enthalpy in data set [1] was -28.3 kcal/mol. Besides, the Tm in data set [2] was determined as 42.7 °C.

As to GCTATACCGAAAGGTAGC (((..(((....)))))), the folding enthalpy in data set [1] was -17 kcal/mol. The Tm in data set [2] was 40 °C.

With GCTATACGAAAGTAAGC (((.(((....)))))), in data set [1], the folding enthalpy was -22.3 kcal/mol. In addition, the Tm in data set [2] worked out at 40.6 °C.

GCTATAGCGAAAGCTAGC (((..(((....)))))): in data set [1], the folding enthalpy was -18 kcal/mol. Moreover, the Tm in data set [2] was found to be 44.6 °C.

With GCTATAGGAAACTATGGC ((.((((....)))).)), the folding enthalpy in data set [1] is -28.6 kcal/mol. In addition, in data set [2], the Tm stood at 41.7 °C.

On to GCTATCACGAAAGTGAGC (((..(((....)))))), for which the folding enthalpy in data set [1] was -14.1 kcal/mol. Also, the Tm in data set [2] is 36.1 °C.

Take GCTATCCGAAAGGAAAGC (((.(((....))).))): in data set [1], the folding enthalpy was -31.4 kcal/mol. For the same sequence, in data set [2], the Tm was 49 °C.

In the case of GCTATCGAAAGATAGAGC ((((((....)))..))), the folding enthalpy in data set [1] was -23.4 kcal/mol. Also, the Tm in data set [2] amounted to 42.7 °C.

GCTATCGAAAGATCAAGC ((((((....)))..))): in data set [1], the folding enthalpy was -18.3 kcal/mol. Moreover, the Tm in data set [2] was 30.8 °C.

For GCTATCGAAAGATGGAGC ((((((....)))..))), the folding enthalpy in data set [1] was -15.9 kcal/mol. Moreover, the Tm in data set [2] was found to be 33.6 °C.

For the sequence GCTATCGAAAGATTCAGC ((((((....)))..))), the folding enthalpy in data set [1] is -11.6 kcal/mol. In data set [2], the Tm was 29.6 °C.

Take GCTATGCCGAAAGGCAGC (((..(((....)))))): the folding enthalpy in data set [1] was -12.1 kcal/mol. Also, in data set [2], the Tm came out at 40.2 °C.

Consider GCTATGCGAAAGCAAAGC (((.(((....))).))), for which the folding enthalpy in data set [1] is -36 kcal/mol. Also, the Tm in data set [2] turned out to be 51.6 °C.

Take GCTATGCGAAAGCACAGC (((.(((....))).))): the folding enthalpy in data set [1] is -39.7 kcal/mol. Also, the Tm in data set [2] was 48.7 °C.

Regarding GCTATGCGAAAGCATCGC ((.((((....)))).)), the folding enthalpy in data set [1] is -22.5 kcal/mol. Also, the Tm in data set [2] came to 55.3 °C.

As for GCTATGCGAAAGCCTTGC ((.(.((....)).).)), the folding enthalpy in data set [1] was -12.7 kcal/mol. Moreover, the Tm in data set [2] turned out to be 30 °C.

Turning to GCTATGCGAAAGCGCAGC (((..((....))..))), in data set [1], the folding enthalpy was -18 kcal/mol. For the same sequence, in data set [2], the Tm was 36.8 °C.

(Values after the array DNA melting data of Ke et al. (doi:10.1101/2024.01.08.574731).)
